Data: PubChem BioAssay
Active and inactive are the calls of the source.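 The calls were made as follows, unless noted: active = fluorescence slope higher than the sample average by over 3 SD (cut at about -0.22 in these data, passing the limit was not always enough); inactive = the rest.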

Key:
[1] = inhibitors of TNFa-induced NFkB p65 translocation, primary screen, imaging, HUVEC, MLSMR starter and 10KST1 sets (AID 438;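 active = inhibition above 20% together with a positive visual image hit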;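 also: compound added about 3h40 before a 20 min TNFalpha stimulation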;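 as to inhibition: signal is the nuclear over cytoplasmic p65 intensity ratio per well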); conditions: HUVEC TNFa-induced p65 nuclear translocation; cell count: measured here: nuclei count (cytotoxicity indicator), at 2.08 µM; inhibition: at 2 µM, stronger effect = higher value, 0% TNFa-plus-vehicle, 100% no-TNFa wells
[2] = inhibitors of E-selectin induction by TNFa, primary screen, imaging, HUVEC, immunofluorescence, MLSMR starter and 10KST1 sets (AID 487;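 active = visually confirmed hit in the image check and inhibition above 20%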;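 as to inhibition: signal is fraction of cell area covered by stained E-selectin grains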;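 as to nuclei count: 100% = median nuclei count of all wells on the same plate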); conditions: HUVEC TNFalpha-induced E-selectin immunofluorescence imaging, at 2 µM; inhibition: stronger effect = higher value; nuclei count: measured here: cell number, toxicity
[3] = DUSP6 inhibitors restoring Erk phosphorylation by chemical complementation, primary imaging in DUSP6-transfected HeLa (AID 609;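 active = compounds giving at least 50% inhibition in the cell-based MKP-3 phosphatase rescue imaging test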;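 as to inhibition: phospho-Erk level distribution per well compared with pooled transfected vehicle control wells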); conditions: HeLa MKP-3 transfected, phospho-Erk imaging KS statistic, at 10 µM, cells stimulated with TPA for 15 min
[4] = biological target: Dual specificity protein phosphatase 6 (Homo sapiens) (UniProt Q16828); assay: as above; conditions: HeLa MKP-3 transfected, phospho-Erk imaging KS statistic; at 10 µM; stronger effect = higher value; cells stimulated with TPA for 15 min
[5] = biological target: Voltage-gated potassium channel subunit beta-2 (Rattus norvegicus) (UniProt P62483); assay: KvBeta enzyme negative modulators, primary screen, biochemical, NADPH fluorescence (AID 622); conditions: recombinant KvBeta, 4-cyanobenzaldehyde reduction, at 10 µM, stronger effect = higher value;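 also: slope of raw intensity against log time taken from 70 to 1610 s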
[6] = biological target: Voltage-gated potassium channel subunit beta-2 (Rattus norvegicus) (UniProt P62483); assay: KvBeta positive modulators, primary screen, biochemical, NADPH fluorescence (AID 623;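 active = NADPH fluorescence slope more negative than the mean of all samples by about 3 SD, 99.7% confidence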;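 also: fluorescence intensity change per second fitted from 20 to 320 s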); conditions: Recombinant KvBeta, NADPH fluorescence decrease slope, 10 min; at 10 µM; stronger effect = lower value
[7] = biological target: Alpha-2C adrenergic receptor (Homo sapiens) (UniProt P18825); assay: modulators of alpha2C/GIRK thallium flux, primary screen, cell-based, HEK293 alpha2C/GIRK1/2 (AID 624;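 active = fluorescence slope after compound addition differing from the mean of all screened samples at 99.7% confidence, in either direction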;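 also: slope of fluorescence ratio to pre-addition baseline per second over 15 to 24 s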); conditions: thallium flux BTC fluorescence, at 10 µM, actives lie on both sides
[8] = inhibitors of larval lipid processing in zebrafish, primary screen, whole organism, PED6 fluorescence, gall bladder and intestine (AID 686;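 active = a full or partial loss of lipid-probe fluorescence in the fish gall bladder, intestine or both, judged by eye; inactive = no fluorescence loss, or compound toxic to the fish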;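 also: larvae 5 to 7 days old with five fish per well; signal comes from phospholipase A2 cleavage of quenched PED6 carried via bile; overnight exposure to compound and PED6 before scoring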); conditions: Zebrafish larvae PED6 lipid processing, fluorescence scoring; screened at 20 µM (by protocol)
Procedure, shortened: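 Doses: 20 µM single dose. Test system: live zebrafish larvae aged 5-7 days, whole organism. Quantity: five larvae per well. Measured by: By-eye fluorescence microscopy. Reagent: ingested quenched lipid PED6 at 100 nM. Read-out: visual per-well fluorescence inhibition score. Times: overnight exposure of larvae to compound plus PED6.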

[9] = inhibitors of Chlamydomonas gravitaxis, primary screen, whole organism, Chlamydomonas reinhardtii, WT vs cilia-less mutant, absorbance, 96-well (AID 463189;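 active = inhibition at or above 50% relative to wild type and mutant plate controls; inactive = inhibition below 50%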;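 also: 0% = wild type cc124 cells in DMSO and 100% = ciliumless bld1 mutant cells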); conditions: OD600 absorbance, 2 days, at 10 µM, stronger effect = higher value
[10] = measured here: cell density z-score
[11] = measured here: nuclear c-Myc green intensity z-score
[12] = measured here: nuclear pErk red intensity z-score, stronger effect = higher value

Chain of Dual specificity protein phosphatase 6 (Homo sapiens) (Q16828 whole entry, looked up): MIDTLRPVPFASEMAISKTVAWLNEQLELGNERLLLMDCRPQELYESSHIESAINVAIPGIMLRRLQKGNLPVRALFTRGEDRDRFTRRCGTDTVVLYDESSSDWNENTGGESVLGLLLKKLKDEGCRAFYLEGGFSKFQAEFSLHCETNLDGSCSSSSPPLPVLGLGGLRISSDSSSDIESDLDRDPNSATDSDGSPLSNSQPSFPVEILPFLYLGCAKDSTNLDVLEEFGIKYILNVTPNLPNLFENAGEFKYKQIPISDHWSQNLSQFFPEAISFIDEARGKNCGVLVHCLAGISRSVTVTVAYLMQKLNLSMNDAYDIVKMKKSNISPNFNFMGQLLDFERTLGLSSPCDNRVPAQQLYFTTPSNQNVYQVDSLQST
Chain of Alpha-2C adrenergic receptor (Homo sapiens) (P18825 whole entry, looked up): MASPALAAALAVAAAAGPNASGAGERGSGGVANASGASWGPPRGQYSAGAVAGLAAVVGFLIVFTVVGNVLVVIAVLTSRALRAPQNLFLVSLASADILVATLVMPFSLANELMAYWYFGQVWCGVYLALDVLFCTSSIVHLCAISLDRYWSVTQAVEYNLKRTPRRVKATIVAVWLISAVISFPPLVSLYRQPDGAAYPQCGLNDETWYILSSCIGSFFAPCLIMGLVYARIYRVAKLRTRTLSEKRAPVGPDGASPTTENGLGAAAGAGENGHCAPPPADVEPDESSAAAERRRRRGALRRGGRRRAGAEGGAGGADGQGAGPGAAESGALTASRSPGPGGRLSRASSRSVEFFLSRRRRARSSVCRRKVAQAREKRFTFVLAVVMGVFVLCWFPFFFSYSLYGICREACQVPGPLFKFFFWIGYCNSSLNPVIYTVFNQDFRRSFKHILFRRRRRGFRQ
Chain of Voltage-gated potassium channel subunit beta-2 (Rattus norvegicus) (P62483 whole entry, looked up): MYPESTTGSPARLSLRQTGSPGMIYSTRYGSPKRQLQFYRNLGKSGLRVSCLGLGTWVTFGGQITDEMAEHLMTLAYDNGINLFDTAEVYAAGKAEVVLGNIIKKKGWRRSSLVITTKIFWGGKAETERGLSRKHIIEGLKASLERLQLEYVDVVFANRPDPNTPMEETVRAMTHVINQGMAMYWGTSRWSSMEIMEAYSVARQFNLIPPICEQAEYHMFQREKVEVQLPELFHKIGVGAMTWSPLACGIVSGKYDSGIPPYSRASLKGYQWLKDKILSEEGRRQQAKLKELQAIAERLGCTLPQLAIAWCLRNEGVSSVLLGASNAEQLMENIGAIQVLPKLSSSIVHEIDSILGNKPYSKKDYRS

SMILES	cell count [1]	inhibition [1]	inhibition [2]	nuclei count [2] [%]	z-score [3, 10]	z-score [3, 11]	z-score [3, 12]	inhibition [4]	fluorescence slope [5]	NADPH fluorescence slope [6]	slope [7]	outcome [8]	inhibition [9]
CC(C)Cc1nc(N2CCN(C(=O)C(C)C)CC2)c(C#N)c2c1CCC2	541	1% (inactive)	-148% (inactive)	141	-1.27	0.114	1.85	-3.5% (inactive)	-0.499 (inactive)	-3.3e-05 (inactive)	0.00462 (inactive)	inactive	5.12% (inactive)
Cc1nc(N2CCN(Cc3ccccc3)CC2)c(C#N)c2c1COC(C)(C)C2	686	-5.4% (inactive)	-178% (inactive)	195	0.66	-1.21	0.193	3.66% (inactive)	-0.487 (inactive)	-0.000123 (inactive)	0.00373 (inactive)	inactive	-5.61% (inactive)
CCOC(=O)c1c(C(C#N)C#N)cc(C)nc1C	521	-5.3% (inactive)	-83.6% (inactive)	129	0.584	-0.43	0.768	-2.07% (inactive)	-0.509 (inactive)	-8e-05 (inactive)	0.00491 (inactive)	inactive	9.41% (inactive)
COCc1[nH]nc2c1C(c1cccc(OC)c1)C(C#N)=C(N)O2 (centres undefined)	637	-2.3% (inactive)	-17.7% (inactive)	174	0.403	-0.811	-1.74	-2.29% (inactive)	-0.403 (inactive)	-3.7e-05 (inactive)	0.00513 (inactive)	inactive	2.83% (inactive)
Clc1ccccc1CSc1nnc(-c2ccco2)c(-c2ccco2)n1	554	-6.9% (inactive)	-21.1% (inactive)	157	-1.8	0.808	0.169	-10.5% (inactive)	-0.407 (inactive)	-1.8e-05 (inactive)	0.00446 (inactive)	inactive	19.9% (inactive)
CCOC(=O)CCc1c(C)c(C#N)c2nc3ccccc3n2c1-n1ccnc1C	583	-0.8% (inactive)	-125% (inactive)	138	-0.341	0.0322	-0.112	7.93% (inactive)	-0.457 (inactive)	-3.9e-05 (inactive)	0.00607 (inactive)	inactive	21.4% (inactive)
Cc1ccc(NC(=O)CSC2=C(C#N)C(c3ccco3)C3=C(CCCC3=O)N2)cc1 (centres undefined)	382	1.6% (inactive)	-118% (inactive)	144	1.1	-0.193	-0.0699	-0.584% (inactive)	-0.438 (inactive)	-5.7e-07 (inactive)	0.00635 (inactive)	inactive	32.7% (inactive)
OC1CN=C2Sc3ccccc3N2C1 (centres undefined)	530	13.2% (inactive)	-227% (inactive)	188	-0.279	0.975	0.81	-7.28% (inactive)	-0.378 (inactive)	-1.8e-05 (inactive)	0.00473 (inactive)	inactive	-4.68% (inactive)
COc1cccc(-c2nn3c(-c4ccccn4)nnc3s2)c1	630	-8% (inactive)	-117% (inactive)	150	0.488	-0.624	-0.933	15.5% (inactive)	-0.454 (inactive)	-0.000157 (inactive)	0.00706 (inactive)	inactive	65.3% (active)
CCCCOc1cccc(-c2nnc(N)s2)c1	629	-13.6% (inactive)	29.1% (inactive)	161	-0.391	0.503	-0.82	-13.3% (inactive)	-0.395 (inactive)	-4.2e-05 (inactive)	0.00766 (inactive)	inactive	-2.21% (inactive)
Oc1ccc(C=Nc2ccc3ncccc3c2)c(O)c1	490	-5.8% (inactive)	-113% (inactive)	117	1.18	-0.733	-0.981	3.66% (inactive)	-0.477 (inactive)	-3.5e-05 (inactive)	0.00388 (inactive)	inactive	-13.6% (inactive)
CN1C(=S)SC(N(O)C(=O)Nc2ccccc2)C1(C)C (centres undefined)	486	8.3% (inactive)	-95.4% (inactive)	168	0.407	-0.73	0.0884	7.73% (inactive)	-0.52 (inactive)	-0.000109 (inactive)	0.00576 (inactive)	inactive	-9.05% (inactive)
CCCCCc1nc2sc3c(c2c(=O)n1N)CCC3	632	-11.1% (inactive)	46.3% (inactive)	166	-1.49	2.03	1.67	-9.7% (inactive)	-0.507 (inactive)	-0.000102 (inactive)	0.00473 (inactive)	inactive	68.1% (active)
